“Also recorded” adds a separate entry of the source.
Key:
[1] = tested on: primary human hepatocytes; assay: intracellular metabolism in primary human hepatocytes; type: in vitro ADME; conditions: 50 μM, 4 h
primary dog hepatocytes = assay: intracellular metabolism in primary dog hepatocytes; type: in vitro ADME; conditions: 50 μM, 4 h
human cardiomyocytes [2] = assay: recording of human cardiomyocyte beating patterns; type: cell-based
Huh-7 cells = assay: intracellular metabolism in Huh-7 cells; type: in vitro ADME, human; conditions: Huh-7, 50 μM, 4 h
HepG2 cells [3] = conditions: up to 50 μM; cited from earlier work
[4] = single dose escalation and seven day repeat dosing in rats; conditions: rat, in vivo
[5] = tested on: HCV genotype 1 b RNA replication; assay: subgenomic HCV replicon system, inhibition of HCV RNA replication in Huh-7 cells; type: cell-based, hepatitis C virus; conditions: HCV genotype 1 b subgenomic replicon
Procedure, shortened: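 HCV genotype 1b subgenomic replicon in Huh-7 cells. HCV RNA and cellular ribosomal RNA were extracted and amplified, so replication and cytotoxicity were read in the same cells.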

[6] = single dose escalation and seven day repeat dosing in dogs; conditions: dog, in vivo
[7] = tested on: primary mouse hepatocytes; assay: intracellular metabolism in primary mouse hepatocytes; type: in vitro ADME; conditions: 50 μM, 4 h
HepG2 cells [8] = assay: intracellular metabolism in HepG2 cells; type: in vitro ADME, human; conditions: HepG2, 50 μM, 4 h
[9] = tested on: primary monkey hepatocytes; assay: intracellular metabolism in primary monkey hepatocytes; type: in vitro ADME; conditions: 50 μM, 4 h
primary rat hepatocytes = assay: intracellular metabolism in primary rat hepatocytes; type: in vitro ADME; conditions: 50 μM, 4 h
human cardiomyocytes [10] = assay: cellular accumulation and metabolism in human cardiomyocytes; type: in vitro ADME; conditions: 10 μM
various cell lines = conditions: up to 100 μM; cited from earlier work

CC(C)OC(=O)CCc1ccccc1OP(=O)(N[C@@H](C)C(=O)OC(C)C)OC[C@H]1O[C@@H](n2cnc3c(N)nc(N)nc32)[C@](C)(O)[C@@H]1O (stereo partly drawn) [DAPN-PD, Isopropyl 3-(2-(((((2R,3R,4R,5R)-5-(2,6-diamino-9H-purin-9-yl)-3,4-dihydroxy-4-methyltetrahydrofuran-2-yl)methoxy)(((S)-1-isopropoxy-1-oxopropan-2-yl)amino)phosphoryl)oxy)phenyl)propanoate]
Intracellular concentration: Prodrugs [1]: 70 ± 6 pmol/10^6 cells
Intracellular concentration: Prodrugs (primary dog hepatocytes): 6.3 ± 1.5 pmol/10^6 cells
Beating rate of human cardiomyocytes (human cardiomyocytes [2]; 2 μM, 2 h): 33.5 ± 0.7 beats/minute
Beating rate of human cardiomyocytes (human cardiomyocytes [2]; 2 μM, 4 h): 34.0 ± 0 beats/minute
Beating rate of human cardiomyocytes (human cardiomyocytes [2]; 2 μM, 8 h): 37.0 ± 0 beats/minute
Beating rate of human cardiomyocytes (human cardiomyocytes [2]; 2 μM, 12 h): 36.0 ± 0 beats/minute
Beating rate of human cardiomyocytes (human cardiomyocytes [2]; 2 μM, 24 h): 34.0 ± 1.4 beats/minute
Beating rate of human cardiomyocytes (human cardiomyocytes [2]; 2 μM, 48 h): 27.5 ± 0.7 beats/minute
change in beating rate or rhythm of cardiomyocytes (observation) (human cardiomyocytes [2]; 2 μM, up to 48 h): did not observe beating changes
Beating rate of human cardiomyocytes (human cardiomyocytes [2]; 10 μM, 2 h): 24.5 ± 0.7 beats/minute
Beating rate of human cardiomyocytes (human cardiomyocytes [2]; 10 μM, 4 h): 23.5 ± 0.7 beats/minute
Beating rate of human cardiomyocytes (human cardiomyocytes [2]; 10 μM, 8 h): 26.0 ± 1.4 beats/minute
Beating rate of human cardiomyocytes (human cardiomyocytes [2]; 10 μM, 12 h): 25.5 ± 0.7 beats/minute
Beating rate of human cardiomyocytes (human cardiomyocytes [2]; 10 μM, 24 h): 25.5 ± 0.7 beats/minute
Beating rate of human cardiomyocytes (human cardiomyocytes [2]; 10 μM, 48 h): 25.5 ± 0.7 beats/minute
change in beating rate or rhythm of cardiomyocytes (observation) (human cardiomyocytes [2]; 10 μM, up to 48 h): changes to both beat rate and rhythm were noted; also recorded: caused the beat rate to decrease
Beating rate of human cardiomyocytes (human cardiomyocytes [2]; 50 μM, 2 h): 21.5 ± 0.7 beats/minute
Beating rate of human cardiomyocytes (human cardiomyocytes [2]; 50 μM, 4 h): 21.0 ± 0 beats/minute
Beating rate of human cardiomyocytes (human cardiomyocytes [2]; 50 μM, 8 h): 22.0 ± 0 beats/minute
Beating rate of human cardiomyocytes (human cardiomyocytes [2]; 50 μM, 12 h): 21.0 ± 0 beats/minute
Beating rate of human cardiomyocytes (human cardiomyocytes [2]; 50 μM, 24 h): 19.0 ± 0 beats/minute
Beating rate of human cardiomyocytes (human cardiomyocytes [2]; 50 μM, 48 h): 17.0 ± 0 beats/minute
rhythm of cardiomyocytes (observation) (human cardiomyocytes [2]; 10 and 50 μM): altered and irregular
change in beating rate of cardiomyocytes (observation) (human cardiomyocytes [2]; 10 and 50 μM, up to 48 h): the beating rate dropped within 2 h then remained at a reduced rate out to 48 h
Intracellular concentration: Prodrugs (Huh-7 cells): 170 ± 4 pmol/10^6 cells
mitochondrial toxicity or increase in lactic acid levels (HepG2 cells [3]): no mitochondrial toxicity or increase in lactic acid levels
NOAEL at 7 day [4]: < 40 mg/kg/day
Replicon Huh-7 EC50 [5]: sub-micromolar
NOAEL at 7 day [6]: < 40 mg/kg/day
Intracellular concentration: 2’-C-Me-G [7]: BLOQ
Intracellular concentration: Prodrugs [7]: 13 ± 1 pmol/10^6 cells
Intracellular concentration: Prodrugs (HepG2 cells [8]): 390 ± 33 pmol/10^6 cells
Intracellular concentration: Prodrugs [9]: 160 ± 4 pmol/10^6 cells
Intracellular concentration: Prodrugs (primary rat hepatocytes): 0.90 ± 0.50 pmol/10^6 cells
Intracellular concentration in human cardiomyocytes: Prodrugs (human cardiomyocytes [10]; 4 h): 70 ± 3 pmol/10^6 cells
Intracellular concentration in human cardiomyocytes: Prodrugs (human cardiomyocytes [10]; 8 h): 51 ± 1 pmol/10^6 cells
intact prodrug level, times lower than BMS-986094 (human cardiomyocytes [10]; human cardiomyocytes, 8 h): 16 times
in vitro cytotoxicity in various cell lines (various cell lines): no in vitro cytotoxicity
